Experimental data taken from ChEMBL document CHEMBL4689842, “EUbOPEN Chemogenomics Library wave 1” (2021).

System: HEK-293T
Experiment: Multiplex assay against HEK293T;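 on Population Tubulin-Different-Phenotype (%): share of the cells with healthy nuclei that show this phenotype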
Format: toxicity, cell-based
Settings: human
Summary of the method: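 Tubulin, mitochondrial-mass and membrane-permeability phenotypes are per cents of healthy-nucleus cells. Cells were gated by CellPathfinder machine learning into Hoechst high-intensity objects or normal cells, normal cells into healthy, pyknosed or fragmented nuclei, and pyknosed cells into mitotic or apoptotic. Before that, live cells stained at seeding with Hoechst33342, BioTracker Green Microtubule Cytoskeleton Dye, MitoTracker Red and Annexin V Alexa Fluor 680 were imaged on a CQ1 microscope at 37°C and 5% CO2 after compound addition.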

[1] = 12 h, 1 µM, compound concentration 1 uM, replicate 1
[2] = 12 h, 1 µM, compound concentration 1 uM, replicate 2
[3] = 12 h, 10 µM, compound concentration 10 uM, replicate 1
[4] = 12 h, 10 µM, compound concentration 10 uM, replicate 2
[5] = 24 h, 1 µM, compound concentration 1 uM, replicate 1
[6] = 24 h, 1 µM, compound concentration 1 uM, replicate 2
[7] = 24 h, 10 µM, compound concentration 10 uM, replicate 1
[8] = 24 h, 10 µM, compound concentration 10 uM, replicate 2
[9] = 48 h, 1 µM, compound concentration 1 uM, replicate 1
[10] = 48 h, 1 µM, compound concentration 1 uM, replicate 2
[11] = 48 h, 10 µM, compound concentration 10 uM, replicate 1
[12] = 48 h, 10 µM, compound concentration 10 uM, replicate 2

Question: `Cl.Oc1ccc2c3c1O[C@H]1c4[nH]c5c(c4C[C@@]4(O)[C@@H](C2)N(CC2CC2)CC[C@]314)C[C@@]1(O)[C@H]2Cc3ccc(O)c4c3[C@@]1(CCN2CC1CC1)[C@H]5O4` was tested. Which “Population Apoptotic (%)” value [1] did it give?
Answer: 47%

Question: And the “Population Fragmented Nuclei (%)” value [1]?
Answer: 8%

Question: What about the “Population Healthy Nuclei (%)” value [1] of the same molecule?
Answer: 45%

Question: What about the “Population Hoechst High Intensity Objects (%)” value [1] of the same molecule?
Answer: 13%

Question: What about the “Population Membrane Permeable-Phenotype (%)” value [1] of the same molecule?
Answer: 0%

Question: What about the “Population Mitochondria Different-Phenotype (%)” value [1] of the same molecule?
Answer: 74%

Question: And the “Population Mitotic Cells (%)” value [1]?
Answer: 52%

Question: And the “Population Normal (%)” value [1]?
Answer: 86%

Question: And the “Population Pyknosed Nuclei (%)” value [1]?
Answer: 45%

Question: And the “Population Tubulin-Different-Phenotype (%)” value [1]?
Answer: 46%

Question: What about the “Total Cell Count” value [1] of the same molecule?
Answer: 294

Question: What about the “Population Apoptotic (%)” value [2] of the same molecule?
Answer: 10%

Question: And the “Population Fragmented Nuclei (%)” value [2]?
Answer: 4%

Question: And the “Population Healthy Nuclei (%)” value [2]?
Answer: 38%

Question: And the “Population Hoechst High Intensity Objects (%)” value [2]?
Answer: 5%

Question: And the “Population Membrane Permeable-Phenotype (%)” value [2]?
Answer: 8%

Question: What about the “Population Mitochondria Different-Phenotype (%)” value [2] of the same molecule?
Answer: 10%

Question: What about the “Population Mitotic Cells (%)” value [2] of the same molecule?
Answer: 89%

Question: And the “Population Normal (%)” value [2]?
Answer: 94%

Question: What about the “Population Pyknosed Nuclei (%)” value [2] of the same molecule?
Answer: 56%

Question: What about the “Population Tubulin-Different-Phenotype (%)” value [2] of the same molecule?
Answer: 12%

Question: And the “Total Cell Count” value [2]?
Answer: 128

Question: And the “Population Apoptotic (%)” value [3]?
Answer: 40%

Question: What about the “Population Fragmented Nuclei (%)” value [3] of the same molecule?
Answer: 7%

Question: What about the “Population Healthy Nuclei (%)” value [3] of the same molecule?
Answer: 49%

Question: And the “Population Hoechst High Intensity Objects (%)” value [3]?
Answer: 12%

Question: What about the “Population Membrane Permeable-Phenotype (%)” value [3] of the same molecule?
Answer: 3%

Question: What about the “Population Mitochondria Different-Phenotype (%)” value [3] of the same molecule?
Answer: 79%

Question: What about the “Population Mitotic Cells (%)” value [3] of the same molecule?
Answer: 59%

Question: And the “Population Normal (%)” value [3]?
Answer: 87%

Question: And the “Population Pyknosed Nuclei (%)” value [3]?
Answer: 43%

Question: And the “Population Tubulin-Different-Phenotype (%)” value [3]?
Answer: 33%

Question: And the “Total Cell Count” value [3]?
Answer: 253

Question: And the “Population Apoptotic (%)” value [4]?
Answer: 7%

Question: And the “Population Fragmented Nuclei (%)” value [4]?
Answer: 5%

Question: What about the “Population Healthy Nuclei (%)” value [4] of the same molecule?
Answer: 45%

Question: What about the “Population Hoechst High Intensity Objects (%)” value [4] of the same molecule?
Answer: 2%

Question: What about the “Population Membrane Permeable-Phenotype (%)” value [4] of the same molecule?
Answer: 6%

Question: What about the “Population Mitochondria Different-Phenotype (%)” value [4] of the same molecule?
Answer: 27%

Question: And the “Population Mitotic Cells (%)” value [4]?
Answer: 92%

Question: And the “Population Normal (%)” value [4]?
Answer: 97%

Question: And the “Population Pyknosed Nuclei (%)” value [4]?
Answer: 48%

Question: What about the “Population Tubulin-Different-Phenotype (%)” value [4] of the same molecule?
Answer: 22%

Question: And the “Total Cell Count” value [4]?
Answer: 294

Question: What about the “Population Apoptotic (%)” value [5] of the same molecule?
Answer: 43%

Question: What about the “Population Fragmented Nuclei (%)” value [5] of the same molecule?
Answer: 11%

Question: And the “Population Healthy Nuclei (%)” value [5]?
Answer: 38%

Question: What about the “Population Hoechst High Intensity Objects (%)” value [5] of the same molecule?
Answer: 12%

Question: And the “Population Membrane Permeable-Phenotype (%)” value [5]?
Answer: 0%

Question: What about the “Population Mitochondria Different-Phenotype (%)” value [5] of the same molecule?
Answer: 61%

Question: What about the “Population Mitotic Cells (%)” value [5] of the same molecule?
Answer: 56%

Question: And the “Population Normal (%)” value [5]?
Answer: 87%

Question: What about the “Population Pyknosed Nuclei (%)” value [5] of the same molecule?
Answer: 50%

Question: And the “Population Tubulin-Different-Phenotype (%)” value [5]?
Answer: 37%

Question: And the “Total Cell Count” value [5]?
Answer: 307

Question: And the “Population Apoptotic (%)” value [6]?
Answer: 6%

Question: And the “Population Fragmented Nuclei (%)” value [6]?
Answer: 7%

Question: What about the “Population Healthy Nuclei (%)” value [6] of the same molecule?
Answer: 53%

Question: And the “Population Hoechst High Intensity Objects (%)” value [6]?
Answer: 4%

Question: What about the “Population Membrane Permeable-Phenotype (%)” value [6] of the same molecule?
Answer: 8%

Question: What about the “Population Mitochondria Different-Phenotype (%)” value [6] of the same molecule?
Answer: 13%

Question: What about the “Population Mitotic Cells (%)” value [6] of the same molecule?
Answer: 93%

Question: What about the “Population Normal (%)” value [6] of the same molecule?
Answer: 95%

Question: What about the “Population Pyknosed Nuclei (%)” value [6] of the same molecule?
Answer: 39%

Question: And the “Population Tubulin-Different-Phenotype (%)” value [6]?
Answer: 26%

Question: What about the “Total Cell Count” value [6] of the same molecule?
Answer: 164

Question: And the “Population Apoptotic (%)” value [7]?
Answer: 35%

Question: What about the “Population Fragmented Nuclei (%)” value [7] of the same molecule?
Answer: 9%

Question: What about the “Population Healthy Nuclei (%)” value [7] of the same molecule?
Answer: 58%

Question: And the “Population Hoechst High Intensity Objects (%)” value [7]?
Answer: 7%

Question: And the “Population Membrane Permeable-Phenotype (%)” value [7]?
Answer: 0%

Question: What about the “Population Mitochondria Different-Phenotype (%)” value [7] of the same molecule?
Answer: 54%

Question: What about the “Population Mitotic Cells (%)” value [7] of the same molecule?
Answer: 64%

Question: And the “Population Normal (%)” value [7]?
Answer: 92%

Question: What about the “Population Pyknosed Nuclei (%)” value [7] of the same molecule?
Answer: 32%

Question: What about the “Population Tubulin-Different-Phenotype (%)” value [7] of the same molecule?
Answer: 30%

Question: And the “Total Cell Count” value [7]?
Answer: 308

Question: And the “Population Apoptotic (%)” value [8]?
Answer: 11%

Question: And the “Population Fragmented Nuclei (%)” value [8]?
Answer: 4%

Question: And the “Population Healthy Nuclei (%)” value [8]?
Answer: 73%

Question: And the “Population Hoechst High Intensity Objects (%)” value [8]?
Answer: 3%

Question: And the “Population Membrane Permeable-Phenotype (%)” value [8]?
Answer: 4%

Question: And the “Population Mitochondria Different-Phenotype (%)” value [8]?
Answer: 17%

Question: What about the “Population Mitotic Cells (%)” value [8] of the same molecule?
Answer: 88%

Question: And the “Population Normal (%)” value [8]?
Answer: 96%

Question: What about the “Population Pyknosed Nuclei (%)” value [8] of the same molecule?
Answer: 22%

Question: What about the “Population Tubulin-Different-Phenotype (%)” value [8] of the same molecule?
Answer: 23%

Question: And the “Total Cell Count” value [8]?
Answer: 399

Question: What about the “Population Apoptotic (%)” value [9] of the same molecule?
Answer: 43%

Question: And the “Population Fragmented Nuclei (%)” value [9]?
Answer: 15%

Question: And the “Population Healthy Nuclei (%)” value [9]?
Answer: 44%

Question: And the “Population Hoechst High Intensity Objects (%)” value [9]?
Answer: 12%

Question: What about the “Population Membrane Permeable-Phenotype (%)” value [9] of the same molecule?
Answer: 2%

Question: And the “Population Mitochondria Different-Phenotype (%)” value [9]?
Answer: 29%

Question: What about the “Population Mitotic Cells (%)” value [9] of the same molecule?
Answer: 56%

Question: What about the “Population Normal (%)” value [9] of the same molecule?
Answer: 87%

Question: What about the “Population Pyknosed Nuclei (%)” value [9] of the same molecule?
Answer: 39%

Question: What about the “Population Tubulin-Different-Phenotype (%)” value [9] of the same molecule?
Answer: 31%

Question: What about the “Total Cell Count” value [9] of the same molecule?
Answer: 368

Question: And the “Population Apoptotic (%)” value [10]?
Answer: 10%

Question: And the “Population Fragmented Nuclei (%)” value [10]?
Answer: 6%

Question: What about the “Population Healthy Nuclei (%)” value [10] of the same molecule?
Answer: 77%

Question: What about the “Population Hoechst High Intensity Objects (%)” value [10] of the same molecule?
Answer: 3%

Question: And the “Population Membrane Permeable-Phenotype (%)” value [10]?
Answer: 10%

Question: And the “Population Mitochondria Different-Phenotype (%)” value [10]?
Answer: 7%

Question: What about the “Population Mitotic Cells (%)” value [10] of the same molecule?
Answer: 89%

Question: And the “Population Normal (%)” value [10]?
Answer: 96%

Question: What about the “Population Pyknosed Nuclei (%)” value [10] of the same molecule?
Answer: 15%

Question: What about the “Population Tubulin-Different-Phenotype (%)” value [10] of the same molecule?
Answer: 23%

Question: What about the “Total Cell Count” value [10] of the same molecule?
Answer: 260

Question: And the “Population Apoptotic (%)” value [11]?
Answer: 29%

Question: What about the “Population Fragmented Nuclei (%)” value [11] of the same molecule?
Answer: 10%

Question: What about the “Population Healthy Nuclei (%)” value [11] of the same molecule?
Answer: 69%

Question: And the “Population Hoechst High Intensity Objects (%)” value [11]?
Answer: 9%

Question: And the “Population Membrane Permeable-Phenotype (%)” value [11]?
Answer: 2%

Question: What about the “Population Mitochondria Different-Phenotype (%)” value [11] of the same molecule?
Answer: 23%

Question: And the “Population Mitotic Cells (%)” value [11]?
Answer: 70%

Question: What about the “Population Normal (%)” value [11] of the same molecule?
Answer: 90%

Question: And the “Population Pyknosed Nuclei (%)” value [11]?
Answer: 19%

Question: And the “Population Tubulin-Different-Phenotype (%)” value [11]?
Answer: 21%

Question: And the “Total Cell Count” value [11]?
Answer: 462

Question: And the “Population Apoptotic (%)” value [12]?
Answer: 14%

Question: And the “Population Fragmented Nuclei (%)” value [12]?
Answer: 5%

Question: What about the “Population Healthy Nuclei (%)” value [12] of the same molecule?
Answer: 83%

Question: What about the “Population Hoechst High Intensity Objects (%)” value [12] of the same molecule?
Answer: 2%

Question: What about the “Population Membrane Permeable-Phenotype (%)” value [12] of the same molecule?
Answer: 3%

Question: And the “Population Mitochondria Different-Phenotype (%)” value [12]?
Answer: 5%

Question: What about the “Population Mitotic Cells (%)” value [12] of the same molecule?
Answer: 85%

Question: And the “Population Normal (%)” value [12]?
Answer: 97%

Question: What about the “Population Pyknosed Nuclei (%)” value [12] of the same molecule?
Answer: 10%

Question: What about the “Population Tubulin-Different-Phenotype (%)” value [12] of the same molecule?
Answer: 16%

Question: And the “Total Cell Count” value [12]?
Answer: 731
